Data set [1] is described as follows: Michaelis-Menten constant was measured against adenylate cyclase stimulation of cAMP formation in striatal homogenates. Type of data set: ADME, tissue-based. The conditions noted are these: tissue homogenate. Background: Cyclic AMP is a second messenger, typically raised through Gs and lowered through Gi signalling.
In data set [2] the test system is catechol-O-methyl transferase. The data set can be described thus: Michaelis-Menten constant was measured for O-methylation (probably meta) by catechol-O-methyl transferase. Format: ADME. The method, boiled down:
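Crude rat liver COMT (105000g supernatant) at 37°C for 15 min with 0.1–0.00125 mM substrate, S-adenosyl-L-methionine, 10 mM MgCl2 and 50 mM phosphate pH 7.4 (final). Reaction stopped with perchloric acid; O-methyl product measured by HPLC-ECD. Km from Lineweaver-Burk plots, four experiments, each concentration in triplicate.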

The target in another data set is D(1A) dopamine receptor (Rattus norvegicus, UniProt P18901). The data set can be described thus: In vitro affinity against Dopamine receptor D1 using [3H]SCH-23390 radioligand in rat striatal homogenate.
Another data set concerns the target D(2) dopamine receptor (Rattus norvegicus, UniProt P61169). In words: In vitro affinity against Dopamine receptor D2 using [3H]DP-5,6-ADTN radioligand in rat striatal homogenate.
In data set [3] the test system is Rattus norvegicus. In words: Presynaptic activity at the level of DA metabolism was determined at dose 45 umol/kg on striatal level of DOPAC. Type of data set: functional. The method, boiled down:
(§1)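 Female Wistar rats given 45 μmol/kg sc; striatal DOPAC and HVA measured by HPLC with electrochemical detection, compared with saline controls by Student's t test.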

The subject of data set [4] is Rattus norvegicus. The data set can be described thus: Presynaptic activity at the level of DA metabolism was determined at dose 45 umol/kg on striatal level of HVA. Type of data set: functional. The method, boiled down: as §1
Data set [5] is filed under the species Rattus norvegicus. In words: Dopa accumulation was evaluated in limbic system of male Sprague-Dawley rat. Type of data set: functional. The method, boiled down: (§2)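 Male Sprague-Dawley rats, 200–300 g; drug in saline given sc after NSD 1015 decarboxylase inhibition; Dopa measured by HPLC with electrochemical detection. Dose-response curves from four to six dose levels per substance and brain area; ED50 estimated as the dose giving half-maximal decrease of Dopa level.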

Data set [6] has as its system Rattus norvegicus. In words: Motor activity effect in reserpinized rat at 50 umol/kg, sc expressed as accumulation counts 0-30 min after treatment. Format: functional. An outline of the steps:
(§3)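 Male Sprague-Dawley rats given reserpine 5 mg/kg ip 18 h before; some also given tropolone 50 mg/kg 30 min before. Compound given sc in the neck, or ip where stated. Locomotion recorded by photocell motility meters, one rat per cage, as accumulated counts over 0–30 min, mean ± SEM.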

Data set [7] has as its system Rattus norvegicus. In words: Motor activity effect in reserpinized rat with tropolone pretreatment at 5 umol/kg, sc expressed as accumulation counts 0-30 min after treatment. Type of data set: functional. The method, boiled down:
as §3

For data set [8], the system named is Rattus norvegicus. In words: Level of compound in rat striatum in the absence of tropolone at dose 40 umol/kg. Format: functional, organism-based. An outline of the steps:
(§4)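 Female Wistar rats (170–200 g), compound sc in saline (1 mL/kg), killed 60 min later, with or without tropolone (50 mg/kg ip) before dosing. Striatum, cerebellum and cortex were extracted in perchloric acid, cleaned on Sephadex G10 and analysed by HPLC-ECD (pH 4.0, 15% methanol, 600 mV). Recovery-corrected, n = 3.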

Data set [9] deals with Rattus norvegicus. The data set can be described thus: Level of compound in rat striatum by pretreatment of tropolone (50 mg/kg, ip, 30min) at dose 40 umol/kg. Type of data set: functional, organism-based. The method, boiled down: as §4
The test system of data set [10] is Rattus norvegicus. In words: Level of compound in rat cortex in the absence of tropolone at dose 40 umol/kg. Type of data set: functional, organism-based. An outline of the steps: as §4
Data set [11] has as its system Rattus norvegicus. In words: Level of compound in rat cortex in the absence of tropolone at dose 8 umol/kg. Format: functional, organism-based. An outline of the steps:
as §4

In data set [12] the test system is Rattus norvegicus. The data set can be described thus: Level of compound in rat striatum at dose 40 umol/kg. Type of data set: functional, organism-based. An outline of the steps: as §4
Data set [13] concerns Rattus norvegicus. The data set can be described thus: Level of compound in rat striatum at dose 8 umol/kg. Type of data set: functional, organism-based. The method, boiled down: as §4
Data set [14] concerns Rattus norvegicus. In words: Level of compound in rat striatum by pretreatment of tropolone (50 mg/kg, ip, 30min) at dose 8 umol/kg. Format: functional, organism-based. The method, boiled down: as §4
Data set [15] deals with Rattus norvegicus. The data set can be described thus: Level of compound in rat cerebellum at dose 40 umol/kg. Format: functional, organism-based. An outline of the steps: as §4
The test system of data set [16] is Rattus norvegicus. The data set can be described thus: Level of compound in rat cerebellum at dose 8 umol/kg. Format: functional, organism-based. An outline of the steps:
as §4

Data set [17] deals with Rattus norvegicus. The data set can be described thus: Level of compound in rat cerebellum by pretreatment of tropolone (50 mg/kg, ip, 30min) at dose 8 umol/kg. Format: functional, organism-based. An outline of the steps: as §4
The test system of data set [18] is Rattus norvegicus. The data set can be described thus: Level of compound in rat cerebellum in the absence of tropolone at dose 40 umol/kg. Type of data set: functional, organism-based. The method, boiled down:
as §4

Data set [19] deals with Rattus norvegicus. In words: Level of compound in rat cerebellum in the absence of tropolone at dose 8 umol/kg. Format: functional, organism-based. The method, boiled down: as §4
In data set [20] the test system is Rattus norvegicus. In words: Level of compound in rat cortex at dose 40 umol/kg. Type of data set: functional, organism-based. The method, boiled down:
as §4

Data set [21] has as its system Rattus norvegicus. The data set can be described thus: Level of compound in rat cortex at dose 8 umol/kg. Format: functional, organism-based. An outline of the steps:
as §4

Data set [22] deals with Rattus norvegicus. In words: Level of compound in rat cortex by pretreatment of tropolone (50 mg/kg, ip, 30min) at dose 40 umol/kg. Type of data set: functional, organism-based. The method, boiled down:
as §4

The test system of data set [23] is Rattus norvegicus. The data set can be described thus: Level of compound in rat cortex by pretreatment of tropolone (50 mg/kg, ip, 30min) at dose 8 umol/kg. Type of data set: functional, organism-based. An outline of the steps:
as §4

Data set [24] is filed under the species Rattus norvegicus. The data set can be described thus: Maximal cAMP production in rat striatal homogenates. Format: functional. The method, boiled down: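 cAMP formation in rat striatal homogenates was read with an automated adenylate cyclase assay.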
Data set [25] in a line: Ratio of Vmax/Km was measured. Type of data set: ADME. An outline of the steps: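 Crude COMT from rat liver (KCl homogenate, 105000g supernatant). Incubated at 37 °C in 50 mM phosphate buffer pH 7.4 with 10 mM MgCl2, S-adenosyl-L-methionine ([…] as printed), and substrate at 0.1–0.00125 mM (final concentrations), 15 min. Stopped with perchloric acid; the O-methylated product was measured by HPLC-electrochemical detection. Km and Vmax from Lineweaver-Burk plots of four experiments, each concentration run in triplicate.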

The species entered for data set [26] is Rattus norvegicus. The data set can be described thus: Dopa accumulation was evaluated in corpus striatum of male Sprague-Dawley rat. Type of data set: functional. An outline of the steps:
as §2

The test system of data set [27] is Rattus norvegicus. The data set can be described thus: Level of compound in rat cerebellum by pretreatment of tropolone (50 mg/kg, ip, 30min) at dose 40 umol/kg. Format: functional, organism-based. The method, boiled down: as §4

Each structure is given as a SMILES string.

D(1A) dopamine receptor, sequence (P18901 whole entry): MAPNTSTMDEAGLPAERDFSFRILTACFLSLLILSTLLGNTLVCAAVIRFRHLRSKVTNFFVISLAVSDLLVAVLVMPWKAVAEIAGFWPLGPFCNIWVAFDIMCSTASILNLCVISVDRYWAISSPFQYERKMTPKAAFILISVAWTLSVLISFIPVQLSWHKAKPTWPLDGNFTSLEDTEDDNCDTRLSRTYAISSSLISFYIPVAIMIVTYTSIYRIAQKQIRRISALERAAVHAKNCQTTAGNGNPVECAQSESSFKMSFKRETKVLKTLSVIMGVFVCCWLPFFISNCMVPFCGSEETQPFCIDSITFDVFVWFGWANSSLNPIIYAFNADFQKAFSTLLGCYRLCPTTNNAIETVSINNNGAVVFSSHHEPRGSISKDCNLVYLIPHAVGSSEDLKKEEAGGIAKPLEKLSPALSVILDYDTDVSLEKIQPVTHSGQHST
D(2) dopamine receptor, sequence (P61169 whole entry): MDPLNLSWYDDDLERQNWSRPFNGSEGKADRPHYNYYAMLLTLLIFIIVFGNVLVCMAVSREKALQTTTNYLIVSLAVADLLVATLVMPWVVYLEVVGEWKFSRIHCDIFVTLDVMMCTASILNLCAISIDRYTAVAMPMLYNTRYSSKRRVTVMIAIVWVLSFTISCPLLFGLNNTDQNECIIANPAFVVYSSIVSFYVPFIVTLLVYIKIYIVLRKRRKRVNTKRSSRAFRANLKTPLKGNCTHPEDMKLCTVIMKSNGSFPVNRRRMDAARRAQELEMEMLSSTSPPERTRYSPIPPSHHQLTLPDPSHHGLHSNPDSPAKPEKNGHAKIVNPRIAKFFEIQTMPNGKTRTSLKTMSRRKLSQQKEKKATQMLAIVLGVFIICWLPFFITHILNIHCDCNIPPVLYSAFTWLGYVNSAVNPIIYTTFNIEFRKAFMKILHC

A word on the Km: it is the concentration of substrate that gives half-maximal velocity. Broadly, the Ki is the equilibrium dissociation constant of an inhibitor or competing ligand from its target. For orientation: ED50 means the dose at which the effect has come halfway, by size or by number of responders. The low end stands for greater potency, the high end for weaker potency. Turning to `CCCN1CCC[C@@H](c2ccc(O)c(O)c2)C1`, the values for the Km in data set [1] and in [2] were 21 µM and 77 µM, respectively. The Ki was determined as 13.5 µM on D(1A) dopamine receptor and 0.012 µM at D(2) dopamine receptor. The Control in the data set with Rattus norvegicus [3] was found to be 83%; with Rattus norvegicus [4], 65%. Also, the ED50 was determined as 8.5 µmol/kg in the data set listed under Rattus norvegicus [5] and 8.2 µmol/kg in the data set filed under Rattus norvegicus [26]. The Motor activity with Rattus norvegicus [6] was 78; with Rattus norvegicus [7], 69. Moreover, the Level in the data set with Rattus norvegicus [8] is 61 pmol/g; in the data set on Rattus norvegicus [9] it was 9720 pmol/g; in the data set with Rattus norvegicus [10] it was 167 pmol/g; in the data set on Rattus norvegicus [11], 16 pmol/g; with Rattus norvegicus [12], 10300 pmol/g; in the data set on Rattus norvegicus [13], 2330 pmol/g. Moreover, the Level stood at 2540 pmol/g in the data set with Rattus norvegicus [14]; 9160 pmol/g in the data set with Rattus norvegicus [15]; 2020 pmol/g with Rattus norvegicus [16]; 2290 pmol/g with Rattus norvegicus [17]; 63 pmol/g with Rattus norvegicus [18]; 10 pmol/g with Rattus norvegicus [19]. Further, the Level in the data set with Rattus norvegicus [20] turned out to be 17000 pmol/g; with Rattus norvegicus [21] it was 3410 pmol/g; in the data set with Rattus norvegicus [22], 13200 pmol/g; in the data set with Rattus norvegicus [23] it was 3250 pmol/g; in the data set with Rattus norvegicus [27], 9330 pmol/g. The Production (pM (mg of protein)-1) in the data set filed under Rattus norvegicus [24] came out at 138. Moreover, the Ratio in [25] worked out at 485.
As for `NCCc1ccc(O)c(O)c1` [DOPAMINE], the Km in data set [1] worked out at 7.8 µM.

Source of the values: ChEMBL document CHEMBL1123228, “Enantiomers of 3-(3,4-dihydroxyphenyl)- and 3-(3-hydroxyphenyl)-N-n-propylpiperidine: central pre- and postsynaptic dopaminergic effects and pharmacokinetics” (J Med Chem, 1986).
